The text below walks through data of ChEMBL document CHEMBL4706536, “Novel HIV-1 capsid-targeting small molecules of the PF74 binding site” (Eur J Med Chem, 2020).

Where only a bound is given, the exact number is not on record here.

Data set [1] concerns Human immunodeficiency virus 1. The data set can be described thus: Antiviral activity against HIV 1 NL4-3 infected in human TZM cells expressing GFP assessed as inhibition LTR-activated GFP expression at 20 uM preincubated for 24 hrs followed by viral infection and measured after 48 hrs relative to control. It counts as functional. Conditions: Human immunodeficiency virus 1, NL4-3, TZM, time 72 hrs. In a few lines:
(§1)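 TZM-GFP cells were seeded at 1×10^4 per well. After 24 h, medium was replaced with compound at a single concentration. After a further 24 h, cells were infected with HIV-1 NL4-3 (MOI = 1) and incubated 48 h. GFP-positive cells were counted by imaging and expressed as % inhibition of LTR-driven GFP versus compound-free DMSO control. Run in duplicate, at least two independent experiments.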

A short description of data set [2]: Half life in mouse liver microsomes at 1 uM in presence of NADPH preincubated for 15 mins followed by NADPH addition and measured up to 60 mins by LC-MS/MS analysis. It counts as ADME, Microsome. Conditions: time 15-75 min. In outline: (§2)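 Compound at 1 µM final was preincubated 15 min at 37 °C with human or mouse liver microsomes (0.5 mg/mL protein) and 1 mM MgCl2 in 0.1 M potassium phosphate, pH 7.4. The reaction was started with 1 mM NADPH at 37 °C and sampled at 0, 5, 15, 30 and 60 min. Samples were quenched in acetonitrile/0.1% formic acid with internal standard; t1/2 was determined by LC-MS/MS. A no-NADPH control ran in parallel. Done in duplicate.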

For data set [3], the system named is Human immunodeficiency virus 1. The data set can be described thus: Antiviral activity against HIV 1 NL4-3 infected in human TZM cells expressing GFP assessed as inhibition LTR-activated GFP expression at 2 uM preincubated for 24 hrs followed by viral infection and measured after 48 hrs relative to control. It counts as functional. The following applies: Human immunodeficiency virus 1, NL4-3, TZM, time 72 hrs. In outline: as §1

Data set [4] in a line: Half life in human liver microsomes at 1 uM in presence of NADPH preincubated for 15 mins followed by NADPH addition and measured up to 60 mins by LC-MS/MS analysis. The class given is ADME, Microsome. Conditions: time 15-75 min. In outline: as §2
(Liver microsomes are a subcellular fraction often used to study metabolism.)

The nature of data set [5]: Cytotoxicity against human TZM cells expressing GFP assessed as reduction in cell viability after 72 hrs by XTT assay. The class given is cell-based. In a few lines:
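TZM-GFP cells were seeded at 1×10^4 per well and exposed continuously to increasing compound concentrations for 72 h. Viable cells were measured by XTT. CC50 came from a log(inhibitor) vs normalized response, variable-slope fit, averaged across independent experiments. Duplicate wells, ≥2 experiments, mean ± SD.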
(Formazan colour is commonly taken as a measure of viable cells.)

Data set [6] relates to Human immunodeficiency virus 1. The data set can be described thus: Antiviral activity against HIV 1 NL4-3 infected in human TZM cells expressing GFP assessed as reduction in LTR-activated GFP expression preincubated for 24 hrs followed by viral infection and measured after 48 hrs. It counts as functional, organism-based. Conditions: Human immunodeficiency virus 1, NL4-3, TZM. In a few lines: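 TZM-GFP cells were seeded at 1×10^4 per well. After 24 h they were given increasing compound concentrations for 24 h, then infected with HIV-1 NL4-3 (MOI = 1) for 48 h. GFP-positive cells were counted versus DMSO control. EC50 came from a log(inhibitor) vs normalized response, variable-slope fit, calculated per independent experiment and averaged. Duplicate wells, ≥2 experiments, mean ± SD.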

Broadly, the inhibition is the change of the read-out against control, counted positive when it falls. By half-life is commonly meant the time needed for the level to fall by half in the phase considered. The term CC50 denotes the concentration giving 50% cytotoxicity. On to `CN(C(=O)[C@H](Cc1ccccc1)NC(=O)Cn1cnc2c1c(=O)n(C)c(=O)n2C)c1ccccc1`, for which, in data set [1], the inhibition at 20 µM was determined as 94%. Also, the half-life at 1 µM was 1.2 min in data set [2] and 4.7 min in data set [4]. Also, the inhibition at 2 µM in data set [3] stood at 10%. Moreover, the CC50 at 72 h in data set [5] is over 50 µM.
Take `CCN(C(=O)[C@H](Cc1ccccc1)NC(=O)Cn1cnc2c1c(=O)n(C)c(=O)n2C)c1ccccc1`: in data set [1], the inhibition at 20 µM is 94%. Moreover, in data set [3], the inhibition at 2 µM amounted to 0%. The CC50 at 72 h in data set [5] is over 50 µM.
Turning to `CN(C(=O)[C@H](Cc1ccccc1)NC(=O)Cn1cnc2c1c(=O)n(C)c(=O)n2C)c1cccc(Cl)c1`, the inhibition at 20 µM in data set [1] was determined as 71%. Moreover, the inhibition at 2 µM in data set [3] was determined as 0%. Besides, the CC50 at 72 h in data set [5] was over 50 µM.
In general, EC50 refers to the concentration giving half of the maximal effect. Turning to `CN(C(=O)[C@H](Cc1ccccc1)NC(=O)Cc1c[nH]c2ccc(O)cc12)c1cccc(F)c1`, the EC50 in data set [6] was found to be 0.32 µM. In addition, the CC50 at 72 h in data set [5] was 47 µM.
On to `COc1ccc2[nH]cc(CC(=O)N[C@@H](Cc3ccccc3)C(=O)N(C)c3ccccc3)c2c1`, for which the half-life at 1 µM in data set [2] was 0.5 min; in data set [4] it was 1.2 min. Further, the EC50 in data set [6] is 0.56 µM. Moreover, in data set [5], the CC50 at 72 h came out at 48 µM.
As for `COc1ccc2[nH]cc(CC(=O)N[C@@H](Cc3ccccc3)C(=O)N(C)c3ccc(F)cc3)c2c1`, the EC50 in data set [6] amounted to 0.57 µM. Moreover, the CC50 at 72 h in data set [5] is over 50 µM.
The corresponding values for `CN(C(=O)[C@H](Cc1ccccc1)NC(=O)Cc1c[nH]c2ccc(O)cc12)c1cccc(Br)c1` are 0.38 µM and over 100 µM.
`COc1ccc2[nH]cc(CC(=O)N[C@@H](Cc3ccccc3)C(=O)N(C)c3ccc(C)cc3)c2c1`: in data set [6], the EC50 turned out to be 0.28 µM. In data set [5], the CC50 at 72 h is over 50 µM.
As for `CN(C(=O)[C@H](Cc1ccccc1)NC(=O)Cn1cnc2c1c(=O)n(C)c(=O)n2C)c1cccc(F)c1`, the inhibition at 20 µM in data set [1] stood at 67%. For the same compound, the inhibition at 2 µM in data set [3] amounted to 1%. Further, in data set [5], the CC50 at 72 h is over 50 µM.
On to `CN(C(=O)[C@H](Cc1ccccc1)NC(=O)Cc1c[nH]c2ccc(O)cc12)c1cccc(C(F)(F)F)c1`, for which, in data set [6], the EC50 stood at 0.48 µM. Also, in data set [5], the CC50 at 72 h worked out at 65 µM.
On to `CN(C(=O)[C@H](Cc1ccccc1)NC(=O)Cn1cnc2c1c(=O)n(C)c(=O)n2C)c1ccc(Cl)cc1`, for which the inhibition at 20 µM in data set [1] is 96%. Moreover, in data set [3], the inhibition at 2 µM was determined as 6%. Moreover, in data set [5], the CC50 at 72 h was over 50 µM.
Take `CN(C(=O)[C@H](Cc1ccccc1)NC(=O)Cn1cnc2c1c(=O)n(C)c(=O)n2C)c1ccc(F)cc1`: the inhibition at 20 µM in data set [1] worked out at 85%. The inhibition at 2 µM in data set [3] turned out to be 14%. In addition, the CC50 at 72 h in data set [5] is over 50 µM.
Take `CN(C(=O)[C@H](Cc1ccccc1)NC(=O)Cc1c[nH]c2ccc(O)cc12)c1cccc(Cl)c1`: in data set [6], the EC50 turned out to be 0.31 µM. Further, in data set [5], the CC50 at 72 h was over 100 µM.
For the compound `CN(C(=O)[C@H](Cc1ccccc1)NC(=O)Cc1c[nH]c2ccc(O)cc12)c1ccc(F)cc1`, the EC50 in data set [6] worked out at 0.46 µM. In addition, the CC50 at 72 h in data set [5] was over 50 µM.
For the compound `COc1ccc2[nH]cc(CC(=O)N[C@@H](Cc3ccccc3)C(=O)N(C)c3ccc(Cl)cc3)c2c1`, the half-life at 1 µM in data set [2] is 0.6 min; in data set [4], 1.8 min. In addition, the EC50 in data set [6] was determined as 0.31 µM. For the same compound, the CC50 at 72 h in data set [5] was over 50 µM.
With `COc1ccc2[nH]cc(CC(=O)N[C@@H](Cc3ccccc3)C(=O)N(C)c3cccc(F)c3)c2c1`, in data set [6], the EC50 amounted to 0.99 µM. Besides, the CC50 at 72 h in data set [5] was over 50 µM.
As for `Cc1ccc(N(C)C(=O)[C@H](Cc2ccccc2)NC(=O)Cn2cnc3c2c(=O)n(C)c(=O)n3C)cc1`, the inhibition at 20 µM in data set [1] amounted to 98%. Besides, in data set [3], the inhibition at 2 µM was determined as 18%. For the same compound, the CC50 at 72 h in data set [5] was over 50 µM.
